ChEMBL document CHEMBL1124414, “2(1H)-quinolinones with cardiac stimulant activity. 2. Synthesis and biological activities of 6-(N-linked, five-membered heteroaryl) derivatives” (1989)

How the values were obtained:
[1] = tested on: Canis familiaris; assay: Relative inotropic potency compared with 4-[4-[2-(1,1-dioxo-2-isothiazolidinyl)ethyl]-1-piperidinyl]-6,7-dimethoxyquinazoline at 50 ug/kg after administration at 25 ug/kg intravenously to anesthetized dogs; format: functional, Canis lupus familiaris
Procedure, shortened: (§1)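 Anesthetized dogs instrumented for dP/dt max from left ventricular pressure by carotid catheter. Drug given iv in 0.9% saline. The standard quinazoline inotrope (50 μg/kg iv) was tested in the same dog. Relative potency = (% increase in dP/dt max to drug ÷ % increase to standard) × (standard dose ÷ drug dose).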

[2] = tested on: Canis familiaris; assay: Compound was examined for effects on cardiac contractility after oral administration of 0.5 mg/Kg to conscious dogs for 1 hr; format: functional, Canis lupus familiaris, Heart
Procedure, shortened: (§2)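 Conscious dogs dosed orally by gavage with a solution of test substance. QA interval recorded every 0.16 h from 0.5 h predose to up to 4 h postdose. Each time-point value is the mean of six consecutive sets, each set the mean over an 8-s period. Result is the change from mean predose control QA interval, read at 1 h and 3 h. Saline-dosed controls n = 8.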

[3] = tested on: Canis familiaris; assay: Compound was examined for effects on cardiac contractility to decrease in QA interval after oral administration of 0.5 mg/Kg to conscious dogs for 3h; format: functional, Canis lupus familiaris, Heart; procedure, shortened: as §2
[4] = tested on: Canis familiaris; assay: Compound was tested for cardiotonic activity after intravenous administration of 25 ug/Kg to anesthetized dogs; format: functional, Canis lupus familiaris
Procedure, shortened: (§3)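 Anesthetized dogs with left ventricular pressure recorded by Millar catheter via the carotid artery. The signal is differentiated to give dP/dt max as the contractility index. Equilibration 0.75 h after surgery. Drug given iv in 0.9% saline 0.5 h after a standard inotrope (50 μg/kg). Doses repeated once control levels returned, at least 0.5 h apart. Result is % increase in dP/dt max after a single dose.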

[5] = tested on: Canis familiaris; assay: Relative inotropic potency compared with 4-[4-[2-(1,1-dioxo-2-isothiazolidinyl)ethyl]-1-piperidinyl]-6,7-dimethoxyquinazoline at 50 ug/kg after administration at 12.5 ug/kg intravenously to anesthetized dogs; format: functional, Canis lupus familiaris; procedure, shortened: as §1
[6] = tested on: Canis familiaris; assay: Compound was examined for effects on cardiac contractility after oral administration of 0.125 mg/Kg to conscious dogs for 1 hr; format: functional, Canis lupus familiaris, Heart; procedure, shortened: as §2
[7] = tested on: Canis familiaris; assay: Compound was examined for effects on cardiac contractility to decrease in QA interval after oral administration of 0.125 mg/Kg to conscious dogs for 3h; format: functional, Canis lupus familiaris, Heart; procedure, shortened: as §2
[8] = tested on: Canis familiaris; assay: Compound was tested for cardiotonic activity after intravenous administration of 12.5 ug/Kg to anesthetized dogs; format: functional, Canis lupus familiaris; procedure, shortened: as §3
[9] = tested on: Canis familiaris; assay: Compound was examined for effects on cardiac contractility after oral administration of 0.25 mg/Kg to conscious dogs for 1 hr; format: functional, Canis lupus familiaris, Heart; procedure, shortened: as §2
[10] = tested on: Canis familiaris; assay: Compound was examined for effects on cardiac contractility to decrease in QA interval after oral administration of 0.25 mg/Kg to conscious dogs for 3h; format: functional, Canis lupus familiaris, Heart; procedure, shortened: as §2
[11] = tested on: Canis familiaris; assay: Relative inotropic potency compared with 4-[4-[2-(1,1-dioxo-2-isothiazolidinyl)ethyl]-1-piperidinyl]-6,7-dimethoxyquinazoline at 50 ug/kg after administration at 10 ug/kg intravenously to anesthetized dogs; format: functional, Canis lupus familiaris; procedure, shortened: as §1
[12] = tested on: Canis familiaris; assay: Compound was tested for cardiotonic activity after intravenous administration of 10 ug/Kg to anesthetized dogs; format: functional, Canis lupus familiaris; procedure, shortened: as §3
[13] = tested on: Canis familiaris; assay: Relative inotropic potency compared with 4-[4-[2-(1,1-dioxo-2-isothiazolidinyl)ethyl]-1-piperidinyl]-6,7-dimethoxyquinazoline at 50 ug/kg after administration at 6.5 ug/kg intravenously to anesthetized dogs; format: functional, Canis lupus familiaris; settings: in the assay text read “6.25 ug/kg” for “6.5 ug/kg”; procedure, shortened: as §1
[14] = tested on: Canis familiaris; assay: Compound was examined for effects on cardiac contractility after oral administration of 0.0625 mg/Kg to conscious dogs for 1 hr; format: functional, Canis lupus familiaris, Heart; procedure, shortened: as §2
[15] = tested on: Canis familiaris; assay: Compound was examined for effects on cardiac contractility to decrease in QA interval after oral administration of 0.0625 mg/Kg to conscious dogs for 3h; format: functional, Canis lupus familiaris, Heart; procedure, shortened: as §2
[16] = tested on: Canis familiaris; assay: Compound was tested for cardiotonic activity after intravenous administration of 6.25 ug/Kg to anesthetized dogs; format: functional, Canis lupus familiaris; procedure, shortened: as §3
[17] = tested on: Canis familiaris; assay: Relative inotropic potency compared with 4-[4-[2-(1,1-dioxo-2-isothiazolidinyl)ethyl]-1-piperidinyl]-6,7-dimethoxyquinazoline at 50 ug/kg after administration at 250 ug/kg intravenously to anesthetized dogs; format: functional, Canis lupus familiaris; procedure, shortened: as §1
[18] = tested on: Canis familiaris; assay: Compound was tested for cardiotonic activity after intravenous administration of 250 ug/Kg to anesthetized dogs; format: functional, Canis lupus familiaris; procedure, shortened: as §3
[19] = tested on: Canis familiaris; assay: Relative inotropic potency compared with 4-[4-[2-(1,1-dioxo-2-isothiazolidinyl)ethyl]-1-piperidinyl]-6,7-dimethoxyquinazoline at 50 ug/kg after administration at 50 ug/kg intravenously to anesthetized dogs; format: functional, Canis lupus familiaris; procedure, shortened: as §1
[20] = tested on: Canis familiaris; assay: Compound was examined for effects on cardiac contractility after oral administration of 1 mg/Kg to conscious dogs for 1 hr; format: functional, Canis lupus familiaris, Heart; procedure, shortened: as §2
[21] = tested on: Canis familiaris; assay: Compound was examined for effects on cardiac contractility to decrease in QA interval after oral administration of 1 mg/Kg to conscious dogs for 3h; format: functional, Canis lupus familiaris, Heart; procedure, shortened: as §2
[22] = tested on: Canis familiaris; assay: Compound was tested for cardiotonic activity after intravenous administration of 50 ug/Kg to anesthetized dogs; format: functional, Canis lupus familiaris; procedure, shortened: as §3
[23] = tested on: Canis familiaris; assay: Relative inotropic potency compared with 4-[4-[2-(1,1-dioxo-2-isothiazolidinyl)ethyl]-1-piperidinyl]-6,7-dimethoxyquinazoline at 50 ug/kg after administration of 50 ug/kg intravenously to anesthetized dogs; format: functional, Canis lupus familiaris; procedure, shortened: as §1
[24] = tested on: Canis familiaris; assay: Relative inotropic potency compared with 4-[4-[2-(1,1-dioxo-2-isothiazolidinyl)ethyl]-1-piperidinyl]-6,7-dimethoxyquinazoline at 50 ug/kg after iv administration of 25 ug/kg to anesthetized dogs; format: functional, Canis lupus familiaris; procedure, shortened: as §1

Compound: Cc1cc(-n2cncn2)cc2ccc(O)nc12
- Relative inotropic potency [1]: 3.6
- Decrease in QA interval [2]: 21 ms
- Decrease in QA interval [3]: 21 ms
- Increase in dP/dt max [4]: 67%

Compound: Cc1cc(-n2ccnc2C)cc2ccc(O)nc12
- Relative inotropic potency [5]: 5.5
- Decrease in QA interval [6]: 14 ms
- Decrease in QA interval [7]: 13 ms
- Increase in dP/dt max [8]: 50%

Compound: Cc1cc(-n2cnnn2)cc2ccc(O)nc12
- Relative inotropic potency [1]: 3.4
- Decrease in QA interval [9]: 15 ms
- Decrease in QA interval [10]: 16 ms
- Increase in dP/dt max [4]: 117%

Compound: Cc1cn(-c2cc(C)c3nc(O)cc(C)c3c2)c(C)n1
- Relative inotropic potency [11]: 1.2
- Increase in dP/dt max [12]: 10%

Compound: Cc1cc(-n2cnc(C(F)(F)F)c2)cc2ccc(O)nc12
- Relative inotropic potency [5]: 4.5
- Decrease in QA interval [6]: 11 ms
- Decrease in QA interval [7]: 5 ms
- Increase in dP/dt max [8]: 82%

Compound: Cc1cn(-c2cc(C)c3nc(O)ccc3c2)cn1
- Relative inotropic potency [13]: 16.3
- Decrease in QA interval [14]: 12 ms
- Decrease in QA interval [15]: 7 ms
- Increase in dP/dt max [16]: 59%

Compound: Cc1cn(-c2ccc3nc(O)ccc3c2)c(C)n1
- Relative inotropic potency [17]: 0.2
- Increase in dP/dt max [18]: 29%

Compound: Cc1cn(-c2cc(C)c3c(c2)CCC(=O)N3)c(C)n1
- Relative inotropic potency [19]: 0.9
- Decrease in QA interval [20]: 12 ms
- Decrease in QA interval [21]: 13 ms
- Increase in dP/dt max [22]: 52%

Compound: Cc1cn(-c2cc(C(F)(F)F)c3nc(O)ccc3c2)c(C)n1
- Relative inotropic potency [17]: 0.2
- Increase in dP/dt max [18]: 22%

Compound: Cc1cc(-n2cccn2)cc2ccc(O)nc12
- Relative inotropic potency [23]: 1.7
- Increase in dP/dt max [22]: 79%

Compound: Cc1cc(-n2ncnn2)cc2ccc(O)nc12
- Relative inotropic potency [19]: 1.1
- Increase in dP/dt max [22]: 24%

Compound: Cc1cc(-n2cncc2C)cc2ccc(O)nc12
- Relative inotropic potency [5]: 4.9
- Decrease in QA interval [6]: 14 ms
- Decrease in QA interval [7]: 11 ms
- Increase in dP/dt max [8]: 55%

Compound: Cc1cc(-n2cnnc2)cc2ccc(O)nc12
- Relative inotropic potency ([1]; in the assay text read “administration at 50 ug/kg” for “administration at 25 ug/kg”): 2.3
- Decrease in QA interval [9]: 15 ms
- Decrease in QA interval [10]: 17 ms
- Increase in dP/dt max [22]: 68%

Compound: Cc1cn(-c2cc(C)c3c(c2)C(C)CC(=O)N3)c(C)n1 (stereo unspecified)
- Relative inotropic potency [11]: 1.9
- Increase in dP/dt max [12]: 20%

Compound: Cc1cc(-n2ccnc2)cc2ccc(O)nc12
- Relative inotropic potency [24]: 4.5
- Decrease in QA interval [9]: 20 ms
- Decrease in QA interval [10]: 15 ms
- Increase in dP/dt max [4]: 139%

Compound: Cc1[nH]c(=O)c(C#N)cc1-c1ccncc1 [MILRINONE]
- Relative inotropic potency [1]: 1.6
- Decrease in QA interval [9]: 13 ms
- Decrease in QA interval [10]: 7 ms
- Increase in dP/dt max [4]: 46%

Compound: Cc1cn(-c2cc(C)c3[nH]c(=O)ccc3c2)c(C)n1 [NANTERINONE]
- Relative inotropic potency [5]: 7.6
- Decrease in QA interval [9]: 16 ms
- Decrease in QA interval [10]: 17 ms
- Increase in dP/dt max [8]: 40%
